Where “and” joins values, the source holds several entries; their conditions need not be identical. Equal values may be shown once. Screen size: about 330,000 compounds; about 1,100 (0.33%) were called active.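 How the source made its calls: active means mean inhibition over replicate wells above about 20% (limit read from the data); inactive means the rest.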 The entries come from a sample that favours actives as a whole.
The compounds below were run against Ubiquitin carboxyl-terminal hydrolase isozyme L5 (Homo sapiens) (UniProt Q9Y5K5) (assay: proteasome-bound UCH37 DUB activity blockers – biochemical, Ub-AMC cleavage, fluorescence, primary screen (AID 588478;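 further: 0% = compound-free wells with enzyme and 100% = wells lacking proteasome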)). Settings: purified proteasome/UCH37, Ub-AMC cleavage fluorescence; active compounds read high; concentration not given here.
Chain of Ubiquitin carboxyl-terminal hydrolase isozyme L5 (Homo sapiens) (Q9Y5K5 whole entry, looked up): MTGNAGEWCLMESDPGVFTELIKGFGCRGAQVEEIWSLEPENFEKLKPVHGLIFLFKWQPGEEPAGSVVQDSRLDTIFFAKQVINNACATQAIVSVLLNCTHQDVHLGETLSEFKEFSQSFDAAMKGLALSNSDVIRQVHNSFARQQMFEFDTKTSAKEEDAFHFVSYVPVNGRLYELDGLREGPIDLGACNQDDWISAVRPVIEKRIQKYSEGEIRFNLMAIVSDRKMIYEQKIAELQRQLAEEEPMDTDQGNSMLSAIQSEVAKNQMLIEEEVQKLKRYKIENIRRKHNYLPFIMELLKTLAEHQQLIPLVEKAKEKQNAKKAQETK
Procedure, shortened: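 Material: human UCH37 enzyme supplied as purified proteasome complex. Measure: % inhibition of Ub-AMC cleavage fluorescence. Medium: pH 7.4 Tris-HCl (50 mM) with ovalbumin, ATP-MgCl2, DTT. Times: 30 min preincubation with enzyme, 25 min cleavage at room temperature. Detection: AMC fluorescence intensity at 355/460 nm.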

inhibition, inactive:
N#C/C(=C/c1ccc(N2CCCCC2)o1)C(=O)NCCc1c[nH]c2ccccc12 11.5%
COc1ccccc1/C=C/C=NN1CCN(Cc2ccc(Cl)cc2)CC1 5.57%
O=[N+]([O-])c1ccc2c(c1)Nc1nc3ccccc3nc1N2 0.978%
CON=C(C(=O)N[C@@H]1C(=O)N2C(C(=O)O)=C(COC(N)=O)CS[C@H]12)c1ccco1 -2.85%
CC(OC(=O)c1ccc(Cl)cc1O)C(=O)NCCC1=CCCCC1 (stereo not given) -2.32%
COc1cc(C=Nn2c(C)nc3ccccc3c2=O)ccc1O 12.2%
COc1ccc(CCNC(=O)CSc2nc(C)nc3c2oc2ccccc23)cc1OC 1.13%
COc1ccc(OCC(=O)NN=C(C)CC(=O)Nc2ccc(OC)cc2[N+](=O)[O-])cc1 5.56%
O=C1c2ccccc2-c2ncnc3c(N4CCOCC4)cc(N4CCOCC4)c1c23 17.7%
CCN1C(=O)CSC1=NS(=O)(=O)c1ccc(Cl)cc1 -0.232%
C(=NNc1nc(N2CCOCC2)nc(N2CCOCC2)n1)c1cccnc1 2.78%
CON=C(C(=O)N[C@@H]1C(=O)N2C(C(=O)O)=C(COC(C)=O)CS[C@H]12)c1csc(N)n1 2.25% and 5.96%
Cn1nnnc1SCC(=O)N1CCN(C(c2ccccc2)c2ccccc2)CC1 2.55%
Cc1nn(Cc2ccc(Cl)cc2Cl)c(Cl)c1C=NNC(=O)CNc1cccc(C(F)(F)F)c1 5.09%
COc1ccc(C=NNC(=O)CSCC(=O)Nc2ccccc2)cc1 2.55%
CN(C)C=Nc1sc2c(c1C#N)CCC2 9.38%
CCOc1cc(C=NNC(=O)C(=O)N2CCCC2)ccc1O 7.79%
Cc1nn(-c2ccccc2)c(Cl)c1C=NO 1.54%
Cc1nn(C)c(C(=O)NN=Cc2cccnc2)c1Cl 1.1%
Cc1cc(N2C(=O)C(=O)/C(=C(/O)c3ccc(Cl)cc3)C2c2cccc(Br)c2)no1 (stereo not given) 6.56%
O=C(CNC(=O)c1cccc(Cl)c1)NN=Cc1cccnc1 3.41%
O=C1C(Cl)=C(N2CCOCC2)C(=O)N1c1ccccc1 3.48%
Cc1cccc(C=NNC(=O)Cn2nccc2C)n1 -0.386%
COC(=O)c1ccc(-c2ccc(C=NN3C(=O)C4C5C=CC(CC5)C4C3=O)o2)cc1 (stereo not given) -1.63%
CN(CC(=O)Nc1ccc(F)cc1)C(=O)c1ccc(-c2ccc(Cl)cc2)o1 -0.892%
COc1cc(C=NNS(=O)(=O)c2ccc(C)cc2)ccc1OCc1ccc(C(=O)O)cc1 3.97%
O=C(O)c1ccc2c(c1)C(=O)N(NC(=O)c1ccc(O)cc1)C2=O 7.31%
C=C1CC(C(=O)NN=Cc2ccccc2)C1 1.24%
Cc1cccc(OCC(=O)NN=C/C=C/c2ccc3c(c2)OCO3)c1C -10.5%
CCCOc1ccc(-c2c(C(=O)NN=Cc3ccccc3)nnn2-c2nonc2N)cc1 5.85%
Cc1cccc(C(=O)ON=C(c2ccccc2)c2ccncc2)c1 3.58%
CCN1/C(=C\c2ccc3ccccc3[n+]2CC)Sc2cc(C)ccc21 4.94%
COc1ccc(C=NNc2nncn2N)cc1Br 14.1%
COc1ccc(C(=O)COC(=O)c2ccc([N+](=O)[O-])s2)cc1OC 4.79%
O=C(/C=C/c1ccc(N2CCOCC2)cc1)c1ccccc1 -0.318%
Cc1cc(C)c(COc2ccc(C=Nn3c(C)n[nH]c3=S)cc2)c(C)c1 2.64%
O=C(CN1C(=O)c2ccccc2S1(=O)=O)NC1CCCCC1 0.614%
CCOc1ccccc1C=c1sc2nc(-c3ccco3)nn2c1=O 3.89%
O=C(NN=Cc1ccc(O)cc1)c1csc2ccccc12 3.7%
N#CC(=NNc1cc(Cl)cc(Cl)c1)c1nnc2n1CCCCC2 3.3%
Cc1cc(=O)n2nc(N3CCC(C(=O)Nc4c(F)c(F)c(F)c(F)c4F)CC3)sc2n1 -5.44%
COC(=O)NN=C(C)c1cccs1 2.45%
CC(=NNc1ccccc1C(=O)O)c1cccs1 10.1%
CC(=NNc1ccccc1)c1c(O)cc(C)oc1=O 2.24%
O=S1(=O)CCC(=NNc2ccc(C(F)(F)F)cn2)c2cc(F)ccc21 0.609%
Cc1cc(Nc2ccc(N3CCOCC3)cc2)c2cccc(C)c2n1 9.4%
CC(C)(C)c1cc(=O)n2c(nc3ccccc32)[nH]1 -27.1%
Cc1ccc(NC(=O)ON=Cc2ccc(F)cc2)cc1 5.21%
CCOC(=O)N1CCN(C(=O)Cc2ccc(-n3c(=S)[nH]c4ccccc4c3=O)cc2)CC1 2.68%
S=c1[nH]nc(-c2cccc(Cl)c2)n1N=Cc1ccc(-c2ccccc2Br)o1 8%
CCN(CC)C(=O)N(CC)Cc1ccccc1 -0.131%
O=C1c2ccccc2NC(c2ccco2)N1N=Cc1ccco1 (stereo not given) -3.31%
CCOC(=O)c1c(N=CC2=C(O)CC(C)(C)CC2=O)sc(C)c1C -1.87%
O=C(NC1CCCC1)C(c1ccco1)N(C(=O)c1ccco1)c1ccc(F)cc1 (stereo not given) 1.87%
Cc1nnc(NN=Cc2ccccn2)[nH]c1=O 1.91%
CC(=NNC(=O)c1nnn(-c2nonc2N)c1CSc1ccc(Cl)cc1)c1ccco1 0.0783%
CC(=NNC(=O)c1cccc(NN=C(C)c2ccco2)c1)c1ccco1 1.7%
CC(C)NC(=O)CC(=O)NN=Cc1ccccc1F 4.78%
O=C1C=C(NS(=O)(=O)c2ccccc2)C(=O)c2ccccc21 16.2%
CCNC(=S)N=C(N)Nc1nc(C)c2cc(C)ccc2n1 6.4%
Cc1cc(=O)oc2c3c(ccc12)OCC3=NN -22.9%
CC(=NNC(=O)Cc1c(Cl)cccc1Cl)c1cccnc1 4.49%
COC(=O)c1ccc(C=NNC(=O)CNc2cccc(C)c2)cc1 1.65%
O=C(NC(Cc1c[nH]c2ccccc12)C(=O)NN=Cc1ccc(Br)cc1)c1cccs1 (stereo not given) 0.851%
O=c1[nH]c(CSc2ccccc2)nc2c1oc1ccccc12 3.26%
O=C(NC1CCCCC1)c1ccc(-c2ccc(Cl)cc2)o1 1.6%
C[n+]1cn(N=Cc2ccccc2)c2ccccc21 0.369%
C=CCN1C(=O)c2ccc(C(=O)N3CCC(C(=O)OCC)CC3)cc2C1=O -0.969%
CCOC(=O)CNC(=O)N1c2ccccc2Sc2ccccc21 5.96%
N#Cc1c2c(c(-c3ccccc3)[nH]c1=O)CCCC2 -49.7%
CC(C)(C)NN=Cc1cc(Cl)cc([N+](=O)[O-])c1O 6.29%
Cn1cccc1/C=C1\SC(=S)N(NC(=O)c2ccc(Cl)cc2)C1=O 1.88%
N#Cc1ccc(OCC(=O)NN=C2CC(c3ccccc3)Oc3ccccc32)cc1 (stereo not given) 6.87%
Cc1cc([N+](=O)[O-])cc(C=Nn2c(C)nc3ccccc3c2=O)c1O 12.9%
Cc1nnsc1C(=O)NN=Cc1ccccc1Cl 2.87%

inhibition, active:
c1coc(-c2nc3nc4ccccc4n3nc2-c2ccco2)c1 25.1%
CCS(=O)(=O)N1CCCC(C(=O)NCCCN(C)Cc2ccccc2)C1 (stereo not given) 29%
O=C(N[C@@H](Cc1ccccc1)C(=O)OCc1ccccc1)c1nc[nH]c1C(=O)N[C@@H](Cc1ccccc1)C(=O)OCc1ccccc1 31.8%
CC[n+]1cc(C)ccc1/C=C/c1ccc(N(C)C)cc1 20.6%
O=C(c1ccc(-n2cnnn2)cc1)N1CCN(C(c2ccccc2)c2ccccc2)CC1 26.6%
Cc1cnc(NC(=O)C2CCCC2)s1 31%
COC(=O)[C@H](C)[C@H]1C[C@]1(C)[C@H](NC(=O)OCc1ccccc1)c1ccccc1 31%
CN=C1C=C/C(=N/N=c2\ccn(O)cc2C)C=C1C 23.6%
Cc1[nH][nH]c(=O)c1C(c1ccc(-c2ccc(Cl)cc2)o1)c1c(C)[nH][nH]c1=O 42.6%
COc1cccc(C2/C(=C(/O)c3ccc(F)cc3)C(=O)C(=O)N2CCN(C)C)c1 (stereo not given) 26.3%
O=c1ccc2c(-c3ccccc3S(=O)(=O)O)c3ccc(O)c(O)c3oc-2c1O 29%
O=C(O)c1cc(C(=O)O)cc(-c2ccc(C=c3sc4nc5ccccc5n4c3=O)o2)c1 22.2%
CCN(CC)CCCC(C)n1c2nc(=O)[nH]c(=O)c-2nc2cc(Cl)ccc21 (stereo not given) 76%
O=C1C(Cl)=C(Oc2ccccc2)C(=O)c2ccccc21 73.8%
COC1(C2=NCCN2)COc2ccccc2O1 (stereo not given) 22.9%
Oc1ccc(N=Nc2nccs2)c(O)c1 24.4%
CC(C)NC(=O)/C(C#N)=C\c1ccc(N(C)C)c(Br)c1 35.8%
O=C1/C(=C\Nc2ccccc2)CCN1c1ncccn1 21%
Cc1nnc(SCC(=O)N(C(C)C)C(C)C)nc1C 32.8%
COc1nc(Oc2ccc(=O)n(C)n2)nc(N(C)C)n1 29.8%
